Published values of several laboratories.
CCR2: C-C chemokine receptor type 2 (CCR2, Homo sapiens, UniProt P41597)
MAPK10: Mitogen-activated protein kinase 10 (MAPK10, Homo sapiens, UniProt P53779)
ALK: ALK tyrosine kinase receptor (ALK, Homo sapiens, UniProt Q9UM73)
SIRT6: NAD-dependent protein deacylase sirtuin-6 (SIRT6, Homo sapiens, UniProt Q8N6T7)
FLT4: Vascular endothelial growth factor receptor 3 (FLT4, Homo sapiens, UniProt P35916)
CCR5: C-C chemokine receptor type 5 (CCR5, Homo sapiens, UniProt P51681)
CTSB: Cathepsin B (CTSB, Homo sapiens, UniProt P07858)
PTPRC: Receptor-type tyrosine-protein phosphatase C (PTPRC, Homo sapiens, UniProt P08575)
FASN: Fatty acid synthase (FASN, Gallus gallus, UniProt P12276)
SCN5A: Sodium channel protein type 5 subunit alpha (SCN5A, Homo sapiens, UniProt Q14524)

SMILES | target | test | conditions | IC50 [µM]
CN(Cc1ccc(NC(=O)C2=Cc3cc(-c4ccc(OCCCF)cc4)ccc3CCC2)cc1)C1CCOCC1 | CCR2 | calcium signal, antagonist | – | 0.13
Cc1[nH]c(N)nc1-c1ccnc(Nc2ccc(N3CCOCC3)cc2)c1 | MAPK10 | enzyme activity, inhibitor, ELISA | – | 1.39
Cc1cc(-c2cc(C#N)ccc2O[C@H]2C[C@H]2c2ccc(F)cc2F)n[nH]1 | ALK | phosphorylation in cells, inhibitor, ELISA | – | > 1
NC(=O)c1ccc(C(=O)NOCc2ccc(Sc3cccc(C(F)(F)F)c3)c(C(F)(F)F)c2)cc1 | SIRT6 | enzyme activity, inhibitor, fluorescence | – | 1.1
Nc1ncc2c(n1)-c1c([nH]c3ccc(-c4ccc(F)cc4)cc13)CCC2 | Myosin light chain kinase family member 4 (MYLK4, Homo sapiens, UniProt Q86YV6) | enzyme activity, inhibitor, radiometric | – | 0.035
NC(=O)c1ccc(C(=O)NOCc2ccc(Oc3ccccc3)cc2)cc1 | SIRT6 | enzyme activity, inhibitor, fluorescence | – | 1.91
Cc1ccc(C(=O)Nc2ccc(Oc3cc4cnn(C)c4cc3-c3cn[nH]c3)c(F)c2)c(=O)n1-c1ccc(F)cc1 | FLT4 | enzyme activity, inhibitor, radiometric | – | 0.023
OCc1cc(C(O)CNCCCCCCOCCCCc2ccccc2)ccc1O (stereo not shown) | CCR5 | calcium signal, antagonist | – | 64.6
COc1cc(/C=N/n2c(C)nc3ccc(C)cc3c2=O)ccc1OCc1ccccc1 | CTSB | enzyme activity, inhibitor | – | 67.5
CCS(=O)(=O)N1CC(CC#N)(n2cc(-c3ncnc4[nH]ccc34)cn2)C1 | Multidrug and toxin extrusion protein 1 (SLC47A1, Homo sapiens, UniProt Q96FL8) | transporter uptake, inhibitor, radiometric | 2 min | 76.7
COc1cccc(-c2cc(C)[nH]n2)c1 | ALK | enzyme activity, inhibitor, TR-FRET | – | 170
CCN(CC)C(=S)SSC(=S)N(CC)CC | PTPRC | enzyme activity, inhibitor, fluorescence | – | > 500
NC(=S)c1ccc(C(=O)NOCc2ccc(C(F)(F)F)cc2)cc1 | SIRT6 | enzyme activity, inhibitor, fluorescence | – | 2.03
CN(Cc1ccc(NC(=O)C2=Cc3cc(-c4ccc(OCCCCCF)cc4)ccc3CCC2)cc1)C1CCOCC1 | CCR5 | ligand displacement, radioligand | cell membranes | 2
C=C(C)C(CC=C(C)C)Cc1c(O)cc(OC)c2c1O[C@H](c1ccc(O)cc1O)CC2=O (single isomer, unassigned; (-)) | FASN | enzyme activity, inhibitor, radiometric | – | 10.3
CN[C@H]1CC[C@@H](c2ccc(Cl)c(Cl)c2)c2ccccc21 | PTPRC | enzyme activity, inhibitor, fluorescence | – | 80
O=C(NCCN1CCCC1)c1cc(-c2ccc(CN3CCOCC3)cc2)nc2ccc(F)cc12 | SCN5A | ion current, inhibitor, patch clamp | – | 16
Cc1cc(-c2cccc(C(C)(C)C)c2)[nH]n1 | ALK | enzyme activity, inhibitor, TR-FRET | – | 270
NC(=O)c1ccc(C(=O)NOCc2ccc(C(F)(F)F)c(Cl)c2)cc1 | SIRT6 | enzyme activity, inhibitor, fluorescence | – | 1.99
CCn1c(-c2nc3ccc(C(=O)N4CCCC(N)C4)cc3n2C)cc2ccccc21 (stereo not shown) | SCN5A | ion current, inhibitor | – | 31.6
Oc1ccc(-c2ccc3[nH]c4ncc(/C=C/c5cccc(F)c5)cc4c3c2)cc1 | ALK | enzyme activity, inhibitor, ELISA | – | > 10
CCc1nc[nH]c1-c1ccnc(Nc2ccc(N3CCOCC3)cc2)c1 | MAPK10 | enzyme activity, inhibitor, ELISA | – | 1.2
Cc1cccc(-c2cc(C)n[nH]2)c1 | ALK | enzyme activity, inhibitor, TR-FRET | – | 230
O=[N+]([O-])C=Cc1ccc2[nH]c3ncc(Cl)cc3c2c1 | ALK | enzyme activity, inhibitor, ELISA | – | 3.3
Cc1nc2ccccc2c(=O)n1NC(=O)CSc1nc2ccccc2c(=O)n1-c1ccccc1 | CTSB | enzyme activity, inhibitor | – | 62.8

SMILES | target | test | conditions | IC50 [µM]
CN(Cc1ccc(NC(=O)C2=Cc3cc(-c4ccc(OCCCCCO)cc4)ccc3CCC2)cc1)C1CCOCC1 | CCR5 | ligand displacement, radioligand | cell membranes | 3.1
CSc1ccc(/C=C2/C(C)=C(CC(=O)O)c3cc(F)ccc32)cc1 | Dual specificity calcium/calmodulin-dependent 3',5'-cyclic nucleotide phosphodiesterase 1A (PDE1A, Homo sapiens, UniProt P54750) | enzyme activity, inhibitor | – | > 100
CN1CCN(c2ccc(Nc3ncc4cc(C#N)c(=O)n(C5CCCC5)c4n3)cc2)CC1 | Serine/threonine-protein kinase D3 (PRKD3, Homo sapiens, UniProt O94806) | enzyme activity, inhibitor | – | 0.0709
COC(=O)c1ccc(C(=O)NOCc2ccccc2)cc1 | SIRT6 | enzyme activity, inhibitor, fluorescence | – | 89.7
C=CC(=O)Nc1ccc(N2CCC[C@@H](Nc3ncc(Cl)c(-c4c[nH]c5ccccc45)n3)C2)cc1C | Cyclin-dependent kinase 2, with cyclin A (CDK2, Homo sapiens, UniProt P24941) | enzyme activity, inhibitor, FRET | – | 1.1
Cc1cc(-c2cccc(S(C)(=O)=O)c2)[nH]n1 | ALK | enzyme activity, inhibitor, TR-FRET | – | 120
O=C(NO)c1ccc(C(=O)NOCc2ccc(C(F)(F)F)cc2)cc1 | SIRT6 | enzyme activity, inhibitor, fluorescence | – | 8.34
Cc1cnc(-c2ccc(-c3ccc(NC(=O)Nc4c(F)cc(F)cc4F)cc3F)c3c2C(=O)NC3)[nH]1 | FLT4 | enzyme activity, inhibitor | – | 0.0876
COc1ccc(-c2ccc3[nH]c4ncc(-c5cccc(N)c5)cc4c3c2)cc1 | ALK | enzyme activity, inhibitor, ELISA | – | > 10
COC(=O)[C@@]1(c2ccc(F)cc2F)C[C@@H]1Oc1ccc(C#N)cc1-c1cc(C)[nH]n1 (racemic) | ALK | enzyme activity, inhibitor, TR-FRET | – | 0.041
Nc1nonc1-n1cc(C(=O)N/N=C/c2ccc(C(F)(F)F)cc2[N+](=O)[O-])nn1 | SIRT6 | enzyme activity, inhibitor, fluorescence | – | 6.2
COc1cc(/C=N/n2c(C)nc3ccc(C)cc3c2=O)cc([N+](=O)[O-])c1O | CTSB | enzyme activity, inhibitor | – | 107
Nc1nonc1-n1cc(C(=O)N/N=C/c2ccco2)nn1 | SIRT6 | enzyme activity, inhibitor, fluorescence | – | 14
Cn1c[n+]([C@@H]2O[C@H](COP(=O)(O)OP(=O)([O-])OP(=O)(O)OC[C@H]3O[C@@H](n4cnc5c(=O)[nH]c(N)nc54)[C@H](O)[C@@H]3O)[C@@H](O)[C@H]2O)c2nc(N)[nH]c(=O)c21 | m7GpppX diphosphatase (DCPS, Homo sapiens, UniProt Q96C86) | enzyme activity, inhibitor, radiometric | – | ~0.03
C=C(C)[C@H](CC=C(C)C)Cc1c(O)cc(O)c2c1O[C@H](c1ccc(O)cc1O)CC2=O | FASN | enzyme activity, inhibitor, radiometric | – | 6.7
COc1ccc(CONC(=O)c2ccc(C(N)=O)cc2)cc1 | SIRT6 | enzyme activity, inhibitor, fluorescence | – | 7.49
Cc1cc(Nc2cc(CN3CCOCC3)c3nc(C)c(Cc4ccc(Cl)cc4F)n3n2)n[nH]1 | FLT4 | enzyme activity, inhibitor, TR-FRET | – | 0.025
N#Cc1ccccc1CONC(=O)c1ccc(C(N)=O)cc1 | SIRT6 | enzyme activity, inhibitor, fluorescence | – | 52.3
COC[C@]1(c2ccc(F)cc2F)C[C@H]1Oc1ccc(C#N)cc1-c1cc(C)[nH]n1 (racemic) | ALK | enzyme activity, inhibitor, TR-FRET | – | 0.043
COc1ccc2c(Oc3ccc4c(C(=O)Nc5ccccc5N)cccc4c3)ccnc2c1 | MAPK10 | enzyme activity, inhibitor | – | > 0.5
CN(Cc1ccc(NC(=O)C2=Cc3cc(-c4ccc(OCCCO)cc4)ccc3CCC2)cc1)C1CCOCC1 | CCR2 | ligand displacement, radioligand | cell membranes | 0.199
CCS(=O)(=O)Nc1ccc(C(=O)NC2CC3CCC2C3)cc1 (stereo not shown) | Pantothenate kinase 1 (Homo sapiens, UniProt Q8TE04) | enzyme activity, inhibitor, ATP luminescence | – | 0.27
C=CC(=O)N1CCN(C(=O)c2cc(Cc3n[nH]c(=O)c4ccccc34)ccc2F)CC1 | Poly [ADP-ribose] polymerase 2 (PARP2, Homo sapiens, UniProt Q9UGN5) | enzyme activity, inhibitor | – | 0.0317
NC(=O)c1ccc[n+]([C@@H]2O[C@H](COP(=O)([O-])OP(=O)(O)OC[C@H]3O[C@@H](n4cnc5c(N)ncnc54)[C@H](O)[C@@H]3O)[C@@H](O)[C@H]2O)c1 | Protein mono-ADP-ribosyltransferase PARP14 (PARP14, Homo sapiens, UniProt Q460N5) | enzyme activity, inhibitor | – | 110
